Results published in ChEMBL document CHEMBL1275484, “Rifampin and rifaximin resistance in clinical isolates of Clostridium difficile” (Antimicrob Agents Chemother, 2008).
≈ marks a conversion by molar mass, not a printed value.

Key:
Format in all cases: functional
Clostridioides difficile [1] = test: Antimicrobial activity against Clostridium difficile isolate 36 by Etest
Outline: (§1)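 Rifampin MIC by Etest strip on brucella blood agar, run per the strip maker's instructions. Isolates were HindIII REA-typed clinical C. difficile.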

Clostridioides difficile [2] = test: Antimicrobial activity against Clostridium difficile isolate 76 by agar dilution method
Outline: (§2)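 CLSI reference agar dilution for anaerobes, with endpoints read per guideline M11-A7. Rifaximin was dissolved in methanol, diluted in 0.1 M phosphate buffer pH 7.4 with 0.45% SDS, and tested at 0.0009–256 μg/ml. Rifampin was dissolved in methanol, diluted in water, and tested at 0.00001–256 μg/ml. Control strain: C. difficile ATCC […]. Isolates were typed by HindIII REA.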

Clostridioides difficile [3] = test: Antimicrobial activity against Clostridium difficile isolate 41 by Etest
Outline: (§3)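 Rifampin Etest strips were run on brucella blood agar following the manufacturer's instructions to give an MIC. Clinical isolates were typed by HindIII REA.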

Clostridioides difficile [4] = test: Antimicrobial activity against Clostridium difficile isolate 8 by Etest
Outline: (§4)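 Rifampin MIC by Etest on brucella blood agar, run per the strip manufacturer's instructions, against clinical isolates typed by HindIII REA.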

Clostridioides difficile [5] = test: Antimicrobial activity against rifaximin-resistant Clostridium difficile isolate 12 expressing RpoB H502N and R505K mutants by agar dilution method
Outline: (§5)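 MICs were found by the CLSI reference agar dilution method for anaerobes, with endpoints read per M11-A7 and C. difficile […] as control. Rifaximin was dissolved in methanol, diluted in 0.1 M phosphate buffer pH 7.4 with 0.45% SDS, and tested at 0.0009–256 μg/ml. Rifampin was dissolved in methanol, diluted in water, and tested at 0.00001–256 μg/ml.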

Clostridioides difficile [6] = test: Antimicrobial activity against Clostridium difficile isolate 73 by agar dilution method; outline: as §2
Clostridioides difficile [7] = test: Antimicrobial activity against Clostridium difficile isolate 40 by agar dilution method
Outline: (§6)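 CLSI reference agar dilution method for anaerobes, with endpoints read per guideline M11-A7. Rifaximin was dissolved in methanol, diluted in 0.1 M phosphate buffer (pH 7.4) with 0.45% SDS, and tested at 0.0009–256 μg/ml. Rifampin was dissolved in methanol, diluted in water, and tested at 0.00001–256 μg/ml. C. difficile ATCC […] served as control. Isolates were typed by HindIII REA.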

Clostridioides difficile [8] = test: Antimicrobial activity against Clostridium difficile isolate 35 by Etest; outline: as §1
Clostridioides difficile [9] = test: Antimicrobial activity against Clostridium difficile isolate 56 by Etest; outline: as §3
Clostridioides difficile [10] = test: Antimicrobial activity against Clostridium difficile isolate 46 by agar dilution method; outline: as §6
Clostridioides difficile [11] = test: Antimicrobial activity against rifaximin-resistant Clostridium difficile isolate 4 expressing RpoB S488T and R505K mutants by Etest
Outline: (§7)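 Rifampin Etest on clinical C. difficile isolates typed by HindIII REA, run per the strip manufacturer's instructions on brucella blood agar, with the MIC read from the strip.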

Clostridioides difficile [12] = test: Antimicrobial activity against Clostridium difficile isolate 57 by agar dilution method; outline: as §6
Clostridioides difficile [13] = test: Antimicrobial activity against Clostridium difficile isolate 53 by agar dilution method; outline: as §6
Clostridioides difficile [14] = test: Antimicrobial activity against Clostridium difficile isolate 16 by Etest; outline: as §1
Clostridioides difficile [15] = test: Antimicrobial activity against Clostridium difficile isolate 70 by Etest; outline: as §4
Clostridioides difficile [16] = test: Antimicrobial activity against Clostridium difficile isolate 75 by agar dilution method; outline: as §2
Clostridioides difficile [17] = test: Antimicrobial activity against rifaximin-resistant Clostridium difficile isolate 24 expressing RpoB H502N and R505K mutants by Etest; outline: as §7
Clostridioides difficile [18] = test: Antimicrobial activity against Clostridium difficile isolate 35 by agar dilution method
Outline: (§8)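 MIC by CLSI reference agar dilution for anaerobes, with endpoints read per M11-A7 and C. difficile […] as control. Rifaximin was dissolved in methanol, diluted in 0.1 M phosphate buffer pH 7.4 plus 0.45% SDS, and tested at 0.0009–256 μg/ml. Rifampin was dissolved in methanol, diluted in water, and tested at 0.00001–256 μg/ml.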

Clostridioides difficile [19] = test: Antimicrobial activity against Clostridium difficile isolate 19 by Etest; outline: as §1
Clostridioides difficile [20] = test: Antimicrobial activity against Clostridium difficile isolate 69 by Etest; outline: as §4
Clostridioides difficile [21] = test: Antimicrobial activity against Clostridium difficile isolate 12 expressing RpoB H502N and R505K mutants by Etest; outline: as §7
Clostridioides difficile [22] = test: Antimicrobial activity against Clostridium difficile isolate 16 by agar dilution method; outline: as §8
Clostridioides difficile [23] = test: Antimicrobial activity against Clostridium difficile isolate 13 by Etest; outline: as §1
Clostridioides difficile [24] = test: Antimicrobial activity against Clostridium difficile isolate 28 by agar dilution method; outline: as §8
Clostridioides difficile [25] = test: Antimicrobial activity against rifaximin-resistant Clostridium difficile isolate 66 expressing RpoB D492N and R505K mutants by agar dilution method; outline: as §5
Clostridioides difficile [26] = test: Antimicrobial activity against Clostridium difficile isolate 75 by Etest; outline: as §4
Clostridioides difficile [27] = test: Antimicrobial activity against Clostridium difficile isolate 49 by agar dilution method; outline: as §6
Clostridioides difficile [28] = test: Antimicrobial activity against Clostridium difficile isolate 54 by Etest; outline: as §3
Clostridioides difficile [29] = test: Antimicrobial activity against Clostridium difficile isolate 29 by Etest; outline: as §1
Clostridioides difficile [30] = test: Antimicrobial activity against Clostridium difficile isolate 59 by agar dilution method; outline: as §6
Clostridioides difficile [31] = test: Antimicrobial activity against Clostridium difficile isolate 47 by agar dilution method; outline: as §6
Clostridioides difficile [32] = test: Antimicrobial activity against Clostridium difficile isolate 55 by agar dilution method; outline: as §6
Clostridioides difficile [33] = test: Antimicrobial activity against rifaximin-resistant Clostridium difficile isolate 24 expressing RpoB H502N and R505K mutants by agar dilution method; outline: as §5
Clostridioides difficile [34] = test: Antimicrobial activity against Clostridium difficile isolate 30 by Etest; outline: as §1
Clostridioides difficile [35] = test: Antimicrobial activity against rifaximin-resistant Clostridium difficile isolate 65 expressing RpoB H502N and R505K mutants by agar dilution method; outline: as §5
Clostridioides difficile [36] = test: Antimicrobial activity against Clostridium difficile isolate 5 by agar dilution method; outline: as §6
Clostridioides difficile [37] = test: Antimicrobial activity against Clostridium difficile isolate 54 by agar dilution method; outline: as §6
Clostridioides difficile [38] = test: Antimicrobial activity against Clostridium difficile isolate 39 by Etest; outline: as §3
Clostridioides difficile [39] = test: Antimicrobial activity against Clostridium difficile isolate 59 by Etest; outline: as §3
Clostridioides difficile [40] = test: Antimicrobial activity against Clostridium difficile isolate 77 by Etest; outline: as §4
Clostridioides difficile [41] = test: Antimicrobial activity against Clostridium difficile isolate 51 by agar dilution method; outline: as §6
Clostridioides difficile [42] = test: Antimicrobial activity against Clostridium difficile isolate 46 by Etest; outline: as §3
Clostridioides difficile [43] = test: Antimicrobial activity against Clostridium difficile isolate 62 by agar dilution method; outline: as §2
Clostridioides difficile [44] = test: Antimicrobial activity against Clostridium difficile isolate 14 by Etest; outline: as §1
Clostridioides difficile [45] = test: Antimicrobial activity against Clostridium difficile isolate 43 by Etest; outline: as §3
Clostridioides difficile [46] = test: Antimicrobial activity against Clostridium difficile isolate 61 by agar dilution method; outline: as §6
Clostridioides difficile [47] = test: Antimicrobial activity against Clostridium difficile isolate 1 by Etest; outline: as §1
Clostridioides difficile [48] = test: Antimicrobial activity against Clostridium difficile isolate 69 by agar dilution method; outline: as §2
Clostridioides difficile [49] = test: Antimicrobial activity against Clostridium difficile isolate 58 by Etest; outline: as §3
Clostridioides difficile [50] = test: Antimicrobial activity against Clostridium difficile isolate 15 by agar dilution method; outline: as §8
Clostridioides difficile [51] = test: Antimicrobial activity against Clostridium difficile isolate 74 by agar dilution method; outline: as §2

SMILES: CO[C@H]1/C=C/O[C@@]2(C)Oc3c(C)c(O)c4c(O)c(c(/C=N/N5CCN(C)CC5)c(O)c4c3C2=O)NC(=O)/C(C)=C\C=C\[C@H](C)[C@H](O)[C@@H](C)[C@@H](O)[C@@H](C)[C@H](OC(C)=O)[C@@H]1C [RIFAMPIN]
- MIC (Clostridioides difficile [1]): < 2 ng/mL
- MIC (Clostridioides difficile [2]): 0.06 ng/mL (≈ 0.0729 nM)
- MIC (Clostridioides difficile [3]): < 2 ng/mL
- MIC (Clostridioides difficile [4]): < 2 ng/mL
- MIC (Clostridioides difficile [5]): > 256000 ng/mL
- MIC (Clostridioides difficile [6]): 0.06 ng/mL (≈ 0.0729 nM)
- MIC (Clostridioides difficile [7]): 0.9 ng/mL (≈ 1.09 nM)
- MIC (Clostridioides difficile [8]): < 2 ng/mL
- MIC (Clostridioides difficile [9]): < 2 ng/mL
- MIC (Clostridioides difficile [10]): 0.9 ng/mL (≈ 1.09 nM)
- MIC (Clostridioides difficile [11]): > 32000 ng/mL
- MIC (Clostridioides difficile [12]): 0.9 ng/mL (≈ 1.09 nM)
- MIC (Clostridioides difficile [13]): 1.9 ng/mL (≈ 2.31 nM)
- MIC (Clostridioides difficile [14]): < 2 ng/mL
- MIC (Clostridioides difficile [15]): < 2 ng/mL
- MIC (Clostridioides difficile [16]): 0.06 ng/mL (≈ 0.0729 nM)
- MIC (Clostridioides difficile [17]): > 32000 ng/mL
- MIC (Clostridioides difficile [18]): 0.9 ng/mL (≈ 1.09 nM)
- MIC (Clostridioides difficile [19]): < 2 ng/mL
- MIC (Clostridioides difficile [20]): < 2 ng/mL
- MIC (Clostridioides difficile [21]): > 32000 ng/mL
- MIC (Clostridioides difficile [22]): 0.9 ng/mL (≈ 1.09 nM)
- MIC (Clostridioides difficile [23]): < 2 ng/mL
- MIC (Clostridioides difficile [24]): 0.9 ng/mL (≈ 1.09 nM)
- MIC (Clostridioides difficile [25]): > 256000 ng/mL
- MIC (Clostridioides difficile [26]): < 2 ng/mL
- MIC (Clostridioides difficile [27]): 0.9 ng/mL (≈ 1.09 nM)
- MIC (Clostridioides difficile [28]): < 2 ng/mL
- MIC (Clostridioides difficile [29]): < 2 ng/mL
- MIC (Clostridioides difficile [30]): 0.9 ng/mL (≈ 1.09 nM)
- MIC (Clostridioides difficile [31]): 0.9 ng/mL (≈ 1.09 nM)
- MIC (Clostridioides difficile [32]): 0.9 ng/mL (≈ 1.09 nM)
- MIC (Clostridioides difficile [33]): > 256000 ng/mL
- MIC (Clostridioides difficile [34]): < 2 ng/mL
- MIC (Clostridioides difficile [35]): > 256000 ng/mL
- MIC (Clostridioides difficile [36]): 0.06 ng/mL (≈ 0.0729 nM)
- MIC (Clostridioides difficile [37]): 0.9 ng/mL (≈ 1.09 nM)
- MIC (Clostridioides difficile [38]): < 2 ng/mL
- MIC (Clostridioides difficile [39]): < 2 ng/mL
- MIC (Clostridioides difficile [40]): < 2 ng/mL
- MIC (Clostridioides difficile [41]): 0.9 ng/mL (≈ 1.09 nM)
- MIC (Clostridioides difficile [42]): < 2 ng/mL
- MIC (Clostridioides difficile [43]): 0.9 ng/mL (≈ 1.09 nM)
- MIC (Clostridioides difficile [44]): < 2 ng/mL
- MIC (Clostridioides difficile [45]): < 2 ng/mL
- MIC (Clostridioides difficile [46]): 0.9 ng/mL (≈ 1.09 nM)
- MIC (Clostridioides difficile [47]): < 2 ng/mL
- MIC (Clostridioides difficile [48]): 0.06 ng/mL (≈ 0.0729 nM)
- MIC (Clostridioides difficile [49]): < 2 ng/mL
- MIC (Clostridioides difficile [50]): 0.9 ng/mL (≈ 1.09 nM)
- MIC (Clostridioides difficile [51]): 0.06 ng/mL (≈ 0.0729 nM)
